Test results from paper PMC10795913 (The Journal of Clinical Endocrinology and Metabolism, 2023).
Marks after values point to notes of the source that are not given here.

Assays:
[1] = tested on: patients with type 2 diabetes; test: Antidrug antibody; type: in vivo, human
[2] = target: T1, native GIP (nGIP) (Homo sapiens, UniProt P09681); test: Cross-reactive ADA binding to nGIP; type: in vivo; settings: N = 5025
T1 sequence (P09681 52-93 limits assumed): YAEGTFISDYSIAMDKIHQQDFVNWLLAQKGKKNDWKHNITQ

[3] = tested on: native GLP-1 (nGLP-1); test: Cross-reactive ADA binding to nGLP-1; type: in vivo, human; settings: N = 5025
[4] = target: T2, GIPR (Homo sapiens, UniProt P48546); test: Cell-based assay for NAb against TZP activity on GIPR; type: in vivo; settings: N = 5025
T2 sequence (P48546 22-466): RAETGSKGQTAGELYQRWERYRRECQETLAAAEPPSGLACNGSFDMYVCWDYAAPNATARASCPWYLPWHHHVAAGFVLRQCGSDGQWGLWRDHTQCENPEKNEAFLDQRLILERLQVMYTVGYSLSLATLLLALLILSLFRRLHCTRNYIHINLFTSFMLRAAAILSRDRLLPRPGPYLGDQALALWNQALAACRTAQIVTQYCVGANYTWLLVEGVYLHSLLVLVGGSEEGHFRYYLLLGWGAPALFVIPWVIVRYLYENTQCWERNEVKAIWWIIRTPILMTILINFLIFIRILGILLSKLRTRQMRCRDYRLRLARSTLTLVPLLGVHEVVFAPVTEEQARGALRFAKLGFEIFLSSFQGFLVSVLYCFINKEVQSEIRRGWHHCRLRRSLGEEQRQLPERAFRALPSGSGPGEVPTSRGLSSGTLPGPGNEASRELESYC

[5] = target: GLP-1R (Homo sapiens, UniProt P43220); test: Cell-based assay for NAb against TZP activity on GLP-1R; type: in vivo; settings: N = 5025
[6] = tested on: patients with type 2 diabetes; test: Hypersensitivity reactions by TE ADA status; type: in vivo, human
How it was run: (§1)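 Hypersensitivity or injection site reactions during the planned treatment period were tabulated by dose group. Patients were split by treatment-emergent ADA status (TE ADA+ vs TE ADA–). Analysis was descriptive and non-randomized.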

[7] = tested on: patients with type 2 diabetes; test: Injection site reactions by TE ADA status; type: in vivo, human
How it was run: as §1

[8] = Tirzepatide pharmacokinetics; type: in vivo, human
[9] = tested on: patients; settings: different assays, not directly comparable; cited from earlier work
[10] = TZP 5 mg, TE ADA status not evaluable
[11] = TZP 10 mg, TE ADA status not evaluable
[12] = TZP all doses, TE ADA status not evaluable

Chain of GLP-1R (P43220 24-463): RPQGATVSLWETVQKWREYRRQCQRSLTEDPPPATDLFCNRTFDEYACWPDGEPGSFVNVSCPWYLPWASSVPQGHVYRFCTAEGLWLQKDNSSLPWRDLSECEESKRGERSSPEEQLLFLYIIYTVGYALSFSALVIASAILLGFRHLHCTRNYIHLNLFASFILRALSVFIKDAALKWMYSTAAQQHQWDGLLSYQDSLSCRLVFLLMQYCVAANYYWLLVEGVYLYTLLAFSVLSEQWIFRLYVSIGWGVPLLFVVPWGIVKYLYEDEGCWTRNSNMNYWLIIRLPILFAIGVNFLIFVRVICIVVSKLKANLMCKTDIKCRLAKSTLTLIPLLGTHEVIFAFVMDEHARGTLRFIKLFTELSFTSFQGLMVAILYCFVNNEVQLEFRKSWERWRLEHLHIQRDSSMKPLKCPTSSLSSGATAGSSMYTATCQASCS

## CC[C@H](C)[C@H](NC(=O)[C@H](CC(C)C)NC(=O)[C@H](Cc1c[nH]c2ccccc12)NC(=O)[C@H](CCC(N)=O)NC(=O)[C@@H](NC(=O)[C@H](Cc1ccccc1)NC(=O)[C@H](C)NC(=O)[C@H](CCCCNC(=O)COCCOCCNC(=O)COCCOCCNC(=O)CC[C@H](NC(=O)CCCCCCCCCCCCCCCCCCC(=O)O)C(=O)O)NC(=O)[C@H](CCC(N)=O)NC(=O)[C@H](C)NC(=O)[C@@H](NC(=O)[C@H](CCCCN)NC(=O)[C@H](CC(=O)O)NC(=O)[C@H](CC(C)C)NC(=O)C(C)(C)NC(=O)[C@@H](NC(=O)[C@H](CO)NC(=O)[C@H](Cc1ccc(O)cc1)NC(=O)[C@H](CC(=O)O)NC(=O)[C@H](CO)NC(=O)[C@@H](NC(=O)[C@H](Cc1ccccc1)NC(=O)[C@@H](NC(=O)CNC(=O)[C@H](CCC(=O)O)NC(=O)C(C)(C)NC(=O)[C@@H](N)Cc1ccc(O)cc1)[C@@H](C)O)[C@@H](C)O)[C@@H](C)CC)[C@@H](C)CC)C(C)C)C(=O)N[C@@H](C)C(=O)NCC(=O)NCC(=O)N1CCC[C@H]1C(=O)N[C@@H](CO)C(=O)N[C@@H](CO)C(=O)NCC(=O)N[C@@H](C)C(=O)N1CCC[C@H]1C(=O)N1CCC[C@H]1C(=O)N1CCC[C@H]1C(=O)N[C@@H](CO)C(N)=O [tirzepatide]
[1]; SURPASS Japan-Combo, N 443
  Time to first TE ADA+ titer ≤4 wk: 1 (0.2) n (%)
  Time to first TE ADA+ titer ≤12 wk: 32 (7.2) n (%)
  Time to first TE ADA+ titer ≤40 wk: 209 (47.2) n (%)
  Time to first TE ADA+ titer ≤52 wk: 244 (55.1) n (%)
[1]; SURPASS Japan-Combo, N 443, flexibility of visit windows
  Time to first TE ADA+ titer ≤78 wk: 257 (58.0)^a n (%)
[1]; SURPASS Japan-Mono, N 476
  Time to first TE ADA+ titer ≤4 wk: 4 (0.8) n (%)
  Time to first TE ADA+ titer ≤12 wk: 51 (10.7) n (%)
  Time to first TE ADA+ titer ≤24 wk: 182 (38.2) n (%)
  Time to first TE ADA+ titer ≤40 wk: 278 (58.4) n (%)
  Time to first TE ADA+ titer ≤52 wk: 312 (65.5) n (%)
[1]; SURPASS Japan-Mono, N 476, flexibility of visit windows
  Time to first TE ADA+ titer ≤78 wk: 322 (67.6)^a n (%)
[1]; SURPASS-1, N 351
  Time to first TE ADA+ titer ≤4 wk: 0 n (%)
  Time to first TE ADA+ titer ≤12 wk: 16 (4.6) n (%)
  Time to first TE ADA+ titer ≤24 wk: 90 (25.6) n (%)
  Time to first TE ADA+ titer ≤40 wk: 155 (44.2) n (%)
[1]; SURPASS-1, N 351, flexibility of visit windows
  Time to first TE ADA+ titer ≤52 wk: 174 (49.6)^a n (%)
[1]; SURPASS-2, N 1393
  Time to first TE ADA+ titer ≤4 wk: 6 (0.4) n (%)
  Time to first TE ADA+ titer ≤12 wk: 91 (6.5) n (%)
  Time to first TE ADA+ titer ≤24 wk: 352 (25.3) n (%)
  Time to first TE ADA+ titer ≤40 wk: 639 (45.9) n (%)
[1]; SURPASS-2, N 1393, flexibility of visit windows
  Time to first TE ADA+ titer ≤52 wk: 704 (50.5)^a n (%)
[1]; SURPASS-3, N 1062
  Time to first TE ADA+ titer ≤4 wk: 12 (1.1) n (%)
  Time to first TE ADA+ titer ≤12 wk: 80 (7.5) n (%)
  Time to first TE ADA+ titer ≤24 wk: 266 (25.0) n (%)
  Time to first TE ADA+ titer ≤40 wk: 466 (43.9) n (%)
  Time to first TE ADA+ titer ≤52 wk: 518 (48.8) n (%)
[1]; SURPASS-3, N 1062, flexibility of visit windows
  Time to first TE ADA+ titer ≤78 wk: 536 (50.5)^a n (%)
[1]; SURPASS-4, N 956
  Time to first TE ADA+ titer ≤4 wk: 7 (0.7) n (%)
  Time to first TE ADA+ titer ≤12 wk: 62 (6.5) n (%)
  Time to first TE ADA+ titer ≤24 wk: 190 (19.9) n (%)
  Time to first TE ADA+ titer ≤40 wk: 300 (31.4) n (%)
  Time to first TE ADA+ titer ≤52 wk: 367 (38.4) n (%)
  Time to first TE ADA+ titer ≤78 wk: 389 (40.7) n (%)
  Time to first TE ADA+ titer ≤104 wk: 399 (41.7) n (%)
[1]; SURPASS-5, N 344
  Time to first TE ADA+ titer ≤4 wk: 3 (0.9) n (%)
  Time to first TE ADA+ titer ≤12 wk: 26 (7.6) n (%)
  Time to first TE ADA+ titer ≤24 wk: 89 (25.9) n (%)
  Time to first TE ADA+ titer ≤40 wk: 160 (46.5) n (%)
[1]; SURPASS-5, N 344, flexibility of visit windows
  Time to first TE ADA+ titer ≤52 wk: 178 (51.7)^a n (%)
[1]; baseline, 7 SURPASS phase 3 trials pooled, TE ADA-evaluable TZP-treated N = 5025
  Preexisting ADA: 353 (7.0) n (%)
[1]; postbaseline, 7 trials pooled, N = 5025
  TE ADA+: 2570 (51.1) n (%)
[2]; baseline
  Cross-reactive binding ADA to nGIP: 97 (1.9) n (%)
[2]; postbaseline
  Cross-reactive binding ADA to nGIP: 1705 (33.9) n (%)
[3]; baseline
  Cross-reactive binding ADA to nGLP-1: 34 (0.7) n (%)
[3]; postbaseline
  Cross-reactive binding ADA to nGLP-1: 716 (14.2) n (%)
[4]; baseline
  NAb against TZP activity on GIP R: 2 (<0.1) n (%)
[4]; postbaseline
  NAb against TZP activity on GIP R: 94 (1.9) n (%)
[5]; baseline
  NAb against TZP activity on GLP-1 R: 2 (<0.1) n (%)
[5]; postbaseline
  NAb against TZP activity on GLP-1 R: 107 (2.1) n (%)
[6]; TZP 5 mg, TE ADA+, n 815
  Hypersensitivity reactions, %: 3.93%
  Hypersensitivity reactions, m (number of patients with specified reaction): 32
[6]; TZP 5 mg, TE ADA–, n 855
  Hypersensitivity reactions, %: 3.04%
  Hypersensitivity reactions, m (number of patients with specified reaction): 26
[6]; TZP 10 mg, TE ADA+, n 858
  Hypersensitivity reactions, %: 3.61%
  Hypersensitivity reactions, m (number of patients with specified reaction): 31
[6]; TZP 10 mg, TE ADA–, n 812
  Hypersensitivity reactions, %: 3.2%
  Hypersensitivity reactions, m (number of patients with specified reaction): 26
[6]; TZP 15 mg, TE ADA+, n 897
  Hypersensitivity reactions, %: 4.79%
  Hypersensitivity reactions, m (number of patients with specified reaction): 43
[6]; TZP 15 mg, TE ADA–, n 788
  Hypersensitivity reactions, %: 2.66%
  Hypersensitivity reactions, m (number of patients with specified reaction): 21
[6]; TZP all doses, TE ADA+, n 2570
  Hypersensitivity reactions, %: 4.12%
  Hypersensitivity reactions, m (number of patients with specified reaction): 106
[6]; TZP all doses, TE ADA–, n 2455
  Hypersensitivity reactions, %: 2.97%
  Hypersensitivity reactions, m (number of patients with specified reaction): 73
[6]; TZP-treated patients
  Anaphylactic reactions: No anaphylactic reactions
[6]; in vivo
  Severity of hypersensitivity events in TE ADA+ patients: mostly mild to moderate
[7]; [10]
  Injection site reactions, %: 0.06%
  Injection site reactions, m (number of patients with specified reaction): 1
[7]; TZP 5 mg, TE ADA+, n 815
  Injection site reactions, %: 3.07%
  Injection site reactions, m (number of patients with specified reaction): 25
[7]; TZP 5 mg, TE ADA–, n 855
  Injection site reactions, %: 0.82%
  Injection site reactions, m (number of patients with specified reaction): 7
[7]; [11]
  Injection site reactions, %: 0.06%
  Injection site reactions, m (number of patients with specified reaction): 1
[7]; TZP 10 mg, TE ADA+, n 858
  Injection site reactions, %: 4.43%
  Injection site reactions, m (number of patients with specified reaction): 38
[7]; TZP 10 mg, TE ADA–, n 812
  Injection site reactions, %: 0.86%
  Injection site reactions, m (number of patients with specified reaction): 7
[7]; TZP 15 mg, TE ADA status not evaluable
  Injection site reactions, m (number of patients with specified reaction): 0
[7]; TZP 15 mg, TE ADA+, n 897
  Injection site reactions, %: 6.24%
  Injection site reactions, m (number of patients with specified reaction): 56
[7]; TZP 15 mg, TE ADA–, n 788
  Injection site reactions, %: 0.51%
  Injection site reactions, m (number of patients with specified reaction): 4
[7]; [12]
  Injection site reactions, %: 0.04%
  Injection site reactions, m (number of patients with specified reaction): 2
[7]; TZP all doses, TE ADA+, n 2570
  Injection site reactions, %: 4.63%
  Injection site reactions, m (number of patients with specified reaction): 119
[7]; TZP all doses, TE ADA–, n 2455
  Injection site reactions, %: 0.73%
  Injection site reactions, m (number of patients with specified reaction): 18
[7]; all events
  Severity of injection site reactions: nonserious and nonsevere
[7]; all were TE ADA+
  Patients who discontinued study drug because of injection site reactions: Four
[8]; graphical comparison, ADA detected vs not detected and by titer
  Apparent clearance (CL/F): effect of ADA status or ADA titer: not affected
[8]; in vivo
  Relationship between NAb and TZP concentration: No relationship

## albiglutide
[9]
  ADA incidence in published studies: 2.5%

## dulaglutide
[9]
  ADA incidence in published studies: up to 4.1%

## liraglutide
[9]
  ADA incidence in published studies: up to 8.7%

## lixisenatide
[9]
  ADA incidence in published studies: up to 71.2%

## semaglutide
[9]
  ADA incidence in published studies: up to 4.3%
